Here are results for 28 molecules from ChEMBL document CHEMBL1148401, “Synthesis and structure-activity relationships of novel arylpiperazines as potent and selective agonists of the melanocortin subtype-4 receptor” (J Med Chem, 2004).

Molecules are shown by their SMILES.

Series [1] addresses T1, Melanocortin receptor 4 (Homo sapiens, UniProt P32245). Briefly: Agonistic potency towards human melanocortin 4 receptor, determined by 50% maximum cAMP release. The class given is functional. In a few lines:
(§1)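 HEK293 cells stably expressing human MC3 or MC4 receptor, suspended in HBSS/0.1% BSA/10 mM HEPES at 1 × 10⁶ cells/mL. Compound serial dilutions 10 µM to 0.1 nM; NDP-α-MSH control agonist 100 nM to 1 pM. 20 min at 37 °C, quenched with sodium acetate/Triton X-100. cAMP by SPA competition with ¹²⁵I-cAMP, 12 h. EC50 at 50% maximal cAMP release, n = 2, ± SEM.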

In series [2] the target is T1, Melanocortin receptor 4. The series can be described thus: Binding affinity towards human melanocortin 4 receptor using [125I]NDP-alpha-MSH as a radioligand in HEK293 cells. The class given is cell-based. In a few lines:
(§2)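 Membranes from HEK293 cells stably expressing human MC1, MC3, MC4 or MC5 receptor, 0.5-5.0 µg protein, with 100 pM ¹²⁵I-NDP-α-MSH and WGA SPA beads. Buffer 25 mM HEPES pH 7.5, 10 mM CaCl₂, 0.3% BSA. Compound 30 µM to 300 pM. 10 h at room temperature, scintillation counting. Four-parameter logistic IC50 converted to Ki by Cheng-Prusoff; n = 2 or 4, ± SEM.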

A short description of series [3]: Half-life in fischer rats at 5 mg/kg dose, administered intravenously. It is filed as ADME, organism-based. Also on record: dose 5 mg/kg, route intravenous. To be noted: rat, in vivo, iv. In a few lines:
(§3)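 Fischer 344 rats, n = 3 per route: 5 mg/kg iv, or 30 mg/kg by gavage in 10% acacia. Retro-orbital blood into heparinized syringes at 0.5, 1, 2, 6 h after oral dosing and 0.083, 1, 2, 4, 6, 8, 24 h after iv dosing. Plasma stored at -70 °C and quantified by electrospray LC/MS/MS against standards by least-squares regression.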

Series [4] concerns the target T2, Melanocortin receptor 3 (Homo sapiens, UniProt P41968). Briefly: Binding affinity towards human Melanocortin 3 receptor (MC3R) using [125I]NDP-alpha-MSH as a radioligand in membranes of HEK 293 cells. The class given is cell membranes, HEK293. In a few lines:
as §2

In series [5] the target is Melanocortin receptor 5 (Homo sapiens, UniProt P33032). Briefly: Binding affinity towards human Melanocortin 5 receptor (MC5R) using [125I]NDP-alpha-MSH as a radioligand in membranes of HEK 293 cells. The class given is cell membranes, HEK293. In a few lines: as §2
Chain of Melanocortin receptor 5 (P33032 whole entry): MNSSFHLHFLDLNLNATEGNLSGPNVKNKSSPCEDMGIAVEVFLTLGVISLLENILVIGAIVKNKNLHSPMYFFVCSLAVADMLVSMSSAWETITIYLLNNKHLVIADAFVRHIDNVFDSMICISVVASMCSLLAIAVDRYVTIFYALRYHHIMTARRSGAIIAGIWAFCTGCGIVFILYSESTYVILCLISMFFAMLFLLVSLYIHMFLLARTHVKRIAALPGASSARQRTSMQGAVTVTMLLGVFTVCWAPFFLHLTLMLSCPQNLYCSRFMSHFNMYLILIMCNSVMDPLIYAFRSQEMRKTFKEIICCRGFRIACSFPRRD
A short description of series [6]: Oral bioavailability in fischer rats at 30 mg/kg dose, administered perorally. It is filed as ADME, organism-based. To be noted: rat, in vivo, read-out: Bioavailabiility. In a few lines:
as §3

The nature of series [7]: Clearance in fischer rats at 5 mg/kg dose, administered intravenously. More on the design: dose 5 mg/kg, route intravenous. To be noted: rat, in vivo, iv. It is filed as ADME, organism-based. In a few lines:
as §3

A short description of series [8]: Volume distribution in fischer rats at 5 mg/kg dose, administered intravenously. The class given is ADME, organism-based. More on the design: dose 5 mg/kg, route intravenous. To be noted: rat, in vivo, iv, read-out: Volume distribution. In a few lines: as §3
Series [9] in a line: Tmax in fischer rats at 30 mg/kg dose, administered orally. To be noted: rat, in vivo, po.
The target in series [10] is T2, Melanocortin receptor 3. The series can be described thus: Agonistic potency towards human Melanocortin 3 receptor (MC3R) was determined by 50% maximum cAMP release. The class given is functional. In a few lines: as §1
The target of series [11] is Melanocyte-stimulating hormone receptor (Homo sapiens, UniProt Q01726). Briefly: Binding affinity towards human Melanocortin 1 receptor (MC1R) using [125I]NDP-alpha-MSH as a radioligand in membranes of HEK 293 cells. The class given is cell membranes, HEK293. A digest of the protocol:
as §2

In general, EC50 refers to the concentration needed to bring the measured effect to its halfway point. Low readings indicate higher potency in that assay, high ones lower potency in that assay. As usually defined, the Ki is the equilibrium dissociation constant of an inhibitor or competing ligand from its target. Higher therefore signals a looser hold on the target. Broadly, the half-life is how long it takes for the measured level to halve. As a reminder, the clearance is a measure of how efficiently the substance is removed, as volume per time. The low end stands for inefficient removal, the high end for efficient removal. One may read the Tmax as the time at which the peak concentration occurs.

T1 sequence (P32245 whole entry): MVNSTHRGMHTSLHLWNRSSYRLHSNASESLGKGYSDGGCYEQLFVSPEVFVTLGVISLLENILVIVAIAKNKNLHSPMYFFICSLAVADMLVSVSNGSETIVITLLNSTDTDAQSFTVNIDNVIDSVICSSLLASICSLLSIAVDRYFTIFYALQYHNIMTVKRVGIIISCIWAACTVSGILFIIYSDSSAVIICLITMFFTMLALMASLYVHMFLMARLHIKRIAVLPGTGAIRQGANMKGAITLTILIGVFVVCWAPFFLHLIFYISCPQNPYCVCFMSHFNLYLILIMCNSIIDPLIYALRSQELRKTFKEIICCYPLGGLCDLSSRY
Chain of Melanocyte-stimulating hormone receptor (Q01726 whole entry): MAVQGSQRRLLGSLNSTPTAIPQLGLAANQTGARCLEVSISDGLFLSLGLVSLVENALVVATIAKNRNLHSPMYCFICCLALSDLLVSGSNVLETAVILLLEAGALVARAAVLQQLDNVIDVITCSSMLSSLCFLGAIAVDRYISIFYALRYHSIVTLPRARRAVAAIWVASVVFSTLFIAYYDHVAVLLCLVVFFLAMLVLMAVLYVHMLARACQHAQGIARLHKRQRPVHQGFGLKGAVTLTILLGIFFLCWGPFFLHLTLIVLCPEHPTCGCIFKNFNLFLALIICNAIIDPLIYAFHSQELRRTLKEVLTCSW
T2 sequence (P41968 whole entry): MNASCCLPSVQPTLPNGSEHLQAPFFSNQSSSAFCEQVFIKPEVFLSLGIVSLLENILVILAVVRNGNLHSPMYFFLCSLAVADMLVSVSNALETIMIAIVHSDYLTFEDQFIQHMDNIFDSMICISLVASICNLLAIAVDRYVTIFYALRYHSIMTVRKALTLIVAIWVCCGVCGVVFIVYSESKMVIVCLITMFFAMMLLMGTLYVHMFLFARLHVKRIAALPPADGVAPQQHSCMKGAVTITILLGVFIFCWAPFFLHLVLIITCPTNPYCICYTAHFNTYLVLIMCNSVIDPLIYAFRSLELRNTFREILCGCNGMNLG

On to `O=C(N[C@H](Cc1ccc(Cl)cc1)C(=O)N1CCN(c2ccccc2OCc2ccccc2)CC1)[C@H]1Cc2ccccc2CN1`, for which, in [1], the EC50 came to 150 nM. The Ki in series [2] was determined as 640 nM.

In [1], `CN(C)CCOc1ccccc1N1CCN(C(=O)[C@@H](Cc2ccc(Cl)cc2)NC(=O)[C@H]2Cc3ccccc3CN2)CC1` came in with an EC50 of 98 nM. This molecule gave a Ki in series [2] of 230 nM.

For the molecule `Cc1nccn1Cc1ccccc1N1CCN(C(=O)[C@@H](Cc2ccc(Cl)cc2)NC(=O)[C@H]2Cc3ccccc3CN2)CC1`, the midpoint of the response in series [1], the EC50, lay at 21 nM. The same molecule showed a Ki in series [2] of 140 nM.

`CC(C)Oc1ccccc1N1CCN(C(=O)[C@@H](Cc2ccc(Cl)cc2)NC(=O)[C@H]2Cc3ccccc3CN2)CC1` returned an EC50 in series [1] of 93 nM. In series [2], this molecule displayed a Ki of 460 nM.

In the case of `Nc1ccccc1N1CCN(C(=O)[C@@H](Cc2ccc(Cl)cc2)NC(=O)[C@H]2Cc3ccccc3CN2)CC1`, the response in series [1] was half-maximal at 200 nM (EC50). The molecule also returned a Ki in [2] of 1700 nM.

`O=C(N[C@H](Cc1ccc(Cl)cc1)C(=O)N1CCN(c2ccccc2Oc2ccccc2)CC1)[C@H]1Cc2ccccc2CN1` showed an EC50 in [1] of 400 nM. In series [2], this molecule returned a Ki of 640 nM.

Regarding `COc1ccccc1N1CCN(C(=O)[C@@H](Cc2ccc(Cl)cc2)NC(=O)[C@H]2Cc3ccccc3CN2)CC1`, the EC50 in series [1] turned out to be 71 nM. In [2], the Ki was 1100 nM.

Take `O=C(N[C@H](Cc1ccc(Cl)cc1)C(=O)N1CCN(c2ccccc2[N+](=O)[O-])CC1)[C@H]1Cc2ccccc2CN1`: in series [1], a half-maximal response (EC50) required 210 nM. In series [2], this molecule yielded a Ki of 2400 nM.

Consider `CS(=O)(=O)Nc1ccccc1N1CCN(C(=O)[C@@H](Cc2ccc(Cl)cc2)NC(=O)[C@H]2Cc3ccccc3CN2)CC1`, for which the half-life in series [3] is 1.7 h. Further, the Ki amounted to 8800 nM in [4], 1200 nM in series [5], 220 nM in series [2] and 12000 nM in [11]. In addition, in [6], the bioavailability was 30%. Further, the EC50 in [1] stood at 16 nM; in [10], 2000 nM. The molecule further registered a clearance in series [7] of 43 mL/min/kg. Besides, the Vd in series [8] is 4.5 L/kg. For the same molecule, the Tmax in series [9] worked out at 3 h.

In series [1], `Cc1ccccc1N1CCN(C(=O)[C@@H](Cc2ccc(Cl)cc2)NC(=O)[C@H]2Cc3ccccc3CN2)CC1` returned an EC50 of 1300 nM. Besides, in series [2], the Ki came out at 1700 nM.

Consider `CCCN(CCC)Cc1ccccc1N1CCN(C(=O)[C@@H](Cc2ccc(Cl)cc2)NC(=O)[C@H]2Cc3ccccc3CN2)CC1`, for which it took 8 nM to reach a half-maximal effect in series [1] (EC50). In series [2], this molecule had a Ki of 35 nM.

On to `CN(C)Cc1ccccc1N1CCN(C(=O)[C@@H](Cc2ccc(Cl)cc2)NC(=O)[C@H]2Cc3ccccc3CN2)CC1`, for which the Ki is 7000 nM in [4], 1400 nM in series [5], 60 nM in series [2] and greater than 20000 nM in series [11]. For the same molecule, the values for the concentration for a half-maximal effect (EC50) in series [1] and in series [10] were 7 nM and 1800 nM, respectively.

In [1], `O=C(N[C@H](Cc1ccc(Cl)cc1)C(=O)N1CCN(c2ccccc2CN2CCCCC2)CC1)[C@H]1Cc2ccccc2CN1` registered an EC50 of 37 nM. The same molecule registered a Ki in series [2] of 27 nM.

Molecule `O=C(N[C@H](Cc1ccc(Cl)cc1)C(=O)N1CCN(c2ccccc2CN2CCCC2)CC1)[C@H]1Cc2ccccc2CN1` came in with an EC50 in series [1] of 39 nM. Moreover, in series [2], affinity was put at a Ki of 24 nM.

On to `C[C@@H](O)c1ccccc1N1CCN(C(=O)[C@@H](Cc2ccc(Cl)cc2)NC(=O)[C@H]2Cc3ccccc3CN2)CC1`, for which, in series [1], the EC50 came out at 44 nM. The Ki in series [2] was 340 nM.

In turn, `C[C@H](O)c1ccccc1N1CCN(C(=O)[C@@H](Cc2ccc(Cl)cc2)NC(=O)[C@H]2Cc3ccccc3CN2)CC1` displayed an EC50 in series [1] of 34 nM. For the same molecule, the Ki in series [2] amounted to 350 nM.

Take `O=C(N[C@H](Cc1ccc(Cl)cc1)C(=O)N1CCN(c2ccccc2)CC1)[C@H]1Cc2ccccc2CN1`: in [1], the response was half-maximal at 360 nM (EC50). For the same molecule, in series [2], affinity was put at a Ki of 6600 nM.

On to `O=C(N[C@H](Cc1ccc(Cl)cc1)C(=O)N1CCN(c2ccccc2O)CC1)[C@H]1Cc2ccccc2CN1`, for which the EC50 in [1] turned out to be 490 nM. Also, the affinity in [2] corresponds to a Ki of 1900 nM.

Molecule `CC(C)c1ccccc1N1CCN(C(=O)[C@@H](Cc2ccc(Cl)cc2)NC(=O)[C@H]2Cc3ccccc3CN2)CC1` displayed an EC50 in series [1] of 110 nM. In series [2], this molecule registered a Ki of 720 nM.

Consider `Cn1ccnc1COc1ccccc1N1CCN(C(=O)[C@@H](Cc2ccc(Cl)cc2)NC(=O)[C@H]2Cc3ccccc3CN2)CC1`, for which, in [1], the EC50 came out at 140 nM. This molecule had a Ki in series [2] of 530 nM.

With `CCc1ccccc1N1CCN(C(=O)[C@@H](Cc2ccc(Cl)cc2)NC(=O)[C@H]2Cc3ccccc3CN2)CC1`, in series [1], the concentration for a half-maximal effect (EC50) came out at 145 nM. In series [2], this molecule gave a Ki of 1300 nM.

As for `Cn1ccnc1Cc1ccccc1N1CCN(C(=O)[C@@H](Cc2ccc(Cl)cc2)NC(=O)[C@H]2Cc3ccccc3CN2)CC1`, in [1], the EC50 is 44 nM. In [2], this molecule yielded a Ki of 170 nM.

Take `CS(=O)(=O)NCc1ccccc1N1CCN(C(=O)[C@@H](Cc2ccc(Cl)cc2)NC(=O)[C@H]2Cc3ccccc3CN2)CC1`: a half-maximal effect in series [1] (EC50) was put at 48 nM. Further, the affinity in [2] corresponds to a Ki of 210 nM.

`O=C(N[C@H](Cc1ccc(Cl)cc1)C(=O)N1CCN(c2ccccc2CO)CC1)[C@H]1Cc2ccccc2CN1` came in with an EC50 in [1] of 150 nM. In series [2], this molecule had a Ki of 630 nM.

With `O=C(N[C@H](Cc1ccc(Cl)cc1)C(=O)N1CCN(c2ccccc2Cn2ccnc2)CC1)[C@H]1Cc2ccccc2CN1`, the Ki in series [4] worked out at 3600 nM; in series [5] it was 700 nM; in series [2], 110 nM; in [11], 4000 nM. Also, the EC50 came to 14 nM in series [1] and 1600 nM in [10].

Take `CN(C)c1ccccc1N1CCN(C(=O)[C@@H](Cc2ccc(Cl)cc2)NC(=O)[C@H]2Cc3ccccc3CN2)CC1`: the EC50 in series [1] was 44 nM. In series [2], this molecule came in with a Ki of 1100 nM.

On to `CCOc1ccccc1N1CCN(C(=O)[C@@H](Cc2ccc(Cl)cc2)NC(=O)[C@H]2Cc3ccccc3CN2)CC1`, for which the EC50 in series [1] was determined as 40 nM. For the same molecule, affinity in series [2] was put at a Ki of 570 nM.

Consider `CCN(CC)Cc1ccccc1N1CCN(C(=O)[C@@H](Cc2ccc(Cl)cc2)NC(=O)[C@H]2Cc3ccccc3CN2)CC1`, for which, in [1], the EC50 is 14 nM. The molecule further gave a Ki in series [2] of 34 nM.
